Laboratory results: ChEMBL document CHEMBL1667759, “Molecular modeling study and synthesis of quinazolinone-arylpiperazine derivatives as α1-adrenoreceptor antagonists” (Eur J Med Chem, 2011)
Counter-ions that a name gives are not always drawn.

Tests used:
Format in all cases: functional
Felis catus [1] = assay: Hypotensive activity in normotensive cat assessed as reduction in diastolic blood pressure at 500 mg/kg, iv; conditions: Artery
Method in brief: (§1)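 Male cats (2e3 kg), acclimatized 7 days at 22 °C with 12 h light/dark cycle; groups of six. Single 500 mg/kg dose injected via femoral vein, flushed with 1 mL saline. Systolic and diastolic pressure recorded with mercury manometer on smoked kymograph; mean ± SD and % change versus control, significance by one-way ANOVA at P < 0.05. Experiments run 8–10 a.m.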

Felis catus [2] = assay: Hypotensive activity in normotensive cat assessed as reduction in systolic blood pressure at 500 mg/kg, iv; conditions: Artery; method in brief: as §1
Rattus norvegicus = species on record: Rattus norvegicus; assay: Vasodilatory activity in Wistar rat aortic rings without endothelium assessed as reduction in norepinephrine hydrochloride-induced vasoconstriction; conditions: Wister, Aorta
Method in brief: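 Thoracic aortic rings from male Wister rats (250e350 g), killed by cervical dislocation and bleeding after light ether anaesthesia. Contraction to norepinephrine hydrochloride (10^-6 M) measured before and after increasing compound concentrations; compounds dissolved in DMSO (0.01 M stock), with DMSO-alone controls. IC50 = concentration giving 50% reduction of maximal NE contracture, derived by best-fit line.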

SMILES	inhibition in vivo at 500 mg/kg (Felis catus [1]) [%]	inhibition in vivo at 500 mg/kg (Felis catus [2]) [%]	IC50 (Rattus norvegicus) [µM]
COc1ccccc1N1CCN(CC(=O)Nn2c(C)nc3ccccc3c2=O)CC1	0	0	–
CCOC(=O)c1nc2cc(OC)c(OC)cc2c(=O)n1NC(=O)CN1CCN(c2ccccc2OC)CC1	4.02	2.22	–
COc1cc2nc(C)n(NC(=O)CCN3CCN(c4ccc([N+](=O)[O-])cc4)CC3)c(=O)c2cc1OC	6.82	5	–
CCOC(=O)c1nc2cc(OC)c(OC)cc2c(=O)n1NC(=O)CCN1CCN(c2ccccc2OC)CC1	13.9	12.4	400
COc1cc2nc(C)n(NC(=O)CCN3CCN(c4ccccc4OC)CC3)c(=O)c2cc1OC	40	42.2	201
COc1cc2nc(C)n(NC(=O)CN3CCN(c4ccccc4OC)CC3)c(=O)c2cc1OC	2.78	3.13	–
COc1cc2nc(N3CCN(C(=O)c4ccco4)CC3)nc(N)c2cc1OC [PRAZOSIN HYDROCHLORIDE]	29	29	487
COc1cc2nc(C)n(NC(=O)CCN3CCN(c4ccccc4)CC3)c(=O)c2cc1OC	13.9	15.6	–
COc1cc2nc(C)n(NC(=O)CCN3CCN(C(=O)c4ccco4)CC3)c(=O)c2cc1OC	11.1	9.38	–
COc1ccccc1N1CCN(Cc2nc3ccccc3c(=O)[nH]2)CC1	21.7	23.7	303
